Source: ChEMBL document CHEMBL1133012, “QSAR based on biological microcalorimetry” (J Med Chem, 2000)

Columns and labels:
Escherichia coli [1] = assay: Potency against Escherichia coli was determined microcalorimetrically at the dose of 2.619 uMol/L; type: functional, organism-based
Escherichia coli [2] = assay: Observed diffusion coefficient in organic solvent for Escherichia coli; type: ADME, organism-based; set-up: unit not given here
Method in brief: (§1)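 Partition coefficient by Taylor-Aris diffusion in the same cells as the screen. Cells from a liquid-nitrogen ampule were put in 25 mL 1/4 Ringer's solution; 15 mL of this was diluted with a further 24 mL 1/4 Ringer's. Water bath held at 298.15 K. Carrier pumped at least 10 min or to stable baseline before first injection. Retention time and half-height peak width taken from dispersion curve. At least two replicates per solute.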

Escherichia coli [3] = assay: Normal diffusion coefficient in water for Escherichia coli; type: ADME, organism-based; set-up: unit not given here; method in brief: as §1
[4] = Partition coefficient was obtained using Taylor-Aris diffusion process.; type: ADME; settings: E. coli cells; method in brief: as §1

| SMILES | Dobs (Escherichia coli [2]) | DW (Escherichia coli [3]) | logP [4] | Log D50 (Escherichia coli [1]) |
| --- | --- | --- | --- | --- |
| O=C(NNC(=O)c1ccc([N+](=O)[O-])cc1)c1ccccc1 | 10.15 | 10.879 | -1.14 | 2.38 |
| CC(C)(C)c1ccc(C(=O)NNC(=O)c2ccccc2)cc1 | 15.1 | 17.5 | -0.799 | 3.21 |
| CCCCCc1ccc(C(=O)NNC(=O)c2ccccc2)cc1 | 17.3 | 21.15 | -0.652 | 3.05 |
| O=C(NNC(=O)c1ccccc1)c1ccccc1 | 9.2 | 9.94 | -1.09 | 2.28 |

Continued, in another order:

| Dobs (Escherichia coli [2]) | DW (Escherichia coli [3]) | logP [4] | SMILES | Log D50 (Escherichia coli [1]) |
| --- | --- | --- | --- | --- |
| 14.6 | 16.98 | -0.787 | O=C(NNC(=O)c1ccc(-c2ccccc2)cc1)c1ccccc1 | 3.24 |
| 11.9 | 13.47 | -0.879 | O=C(NNC(=O)c1ccc(Br)cc1)c1ccccc1 | 2.73 |
| 8.98 | 9.86 | -1 | COc1ccc(C(=O)NNC(=O)c2ccccc2)cc1 | 2.6 |
| 11.02 | 12.24 | -0.956 | Cc1ccc(C(=O)NNC(=O)c2ccccc2)cc1 | 2.54 |
